From PubChem BioAssay
NadD block: blocks S. aureus nicotinate mononucleotide adenylyltransferase | purified NadD enzyme, colorimetric absorbance read-out | inhibition, % at 20 µM | 0.78% of 360,000 active; in the data active = inhibition above about 26%
TbMetRS inhib: blocks T. brucei methionyl-tRNA synthetase activity | purified T. brucei MetRS, ATP depletion, Kinase-Glo luminescence | inhibition, % at 11.9 µM | 0.4% of 360,000 active | AID 624268;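 active = inhibition above a per-plate cutoff of the control wells' mean inhibition plus 3 SD, cut at about 5.5% in these data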;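 note: 0% = DMSO wells median and 100% = median of wells with control inhibitor compound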
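Test system: purified T. brucei MetRS enzyme. Also added: ATP, methionine and E. coli bulk tRNA substrates. Compound: 11.9 µM single point. Schedule: 15 min enzyme-compound preincubation, 2 h reaction, 10 min detection, 25 °C. Signal: luciferase luminescence of residual ATP, Kinase-Glo. Evaluation: percent inhibition versus plate control medians. Controls: DMSO wells, low control.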
Rce1 inh: blocks yeast Ras-converting enzyme. yeast membranes, quenched prenylated peptide cleavage fluorescence. Q03530. calls only. 0.27% of 290,000 active;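 active = fall in fluorescence gain of 50% or more versus controls, with final raw signal at or below 3038400; inconclusive = same 50% fall but final raw signal above 3038400; inactive = fall in fluorescence gain under 50%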;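 note: plate controls were neutral control wells for no effect and wells lacking membranes for full effect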
DSG3 Ab inh: human desmoglein-3 autoantibody binding inhibition; P32926; DSG3-coupled beads, scFv-anti-DSG3-GFP binding, flow cytometry; active compounds read low; binding (percent of control), % at 10 µM; 0.48% of 310,000 active; AID 588358;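 active = binding more than 3 SD below its plate's average and above zero; inconclusive = below that plate limit but binding exactly zero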;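 note: hits lower antibody fragment binding to DSG3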
Target sequence (P32926 whole entry, looked up, the tested form may be a part): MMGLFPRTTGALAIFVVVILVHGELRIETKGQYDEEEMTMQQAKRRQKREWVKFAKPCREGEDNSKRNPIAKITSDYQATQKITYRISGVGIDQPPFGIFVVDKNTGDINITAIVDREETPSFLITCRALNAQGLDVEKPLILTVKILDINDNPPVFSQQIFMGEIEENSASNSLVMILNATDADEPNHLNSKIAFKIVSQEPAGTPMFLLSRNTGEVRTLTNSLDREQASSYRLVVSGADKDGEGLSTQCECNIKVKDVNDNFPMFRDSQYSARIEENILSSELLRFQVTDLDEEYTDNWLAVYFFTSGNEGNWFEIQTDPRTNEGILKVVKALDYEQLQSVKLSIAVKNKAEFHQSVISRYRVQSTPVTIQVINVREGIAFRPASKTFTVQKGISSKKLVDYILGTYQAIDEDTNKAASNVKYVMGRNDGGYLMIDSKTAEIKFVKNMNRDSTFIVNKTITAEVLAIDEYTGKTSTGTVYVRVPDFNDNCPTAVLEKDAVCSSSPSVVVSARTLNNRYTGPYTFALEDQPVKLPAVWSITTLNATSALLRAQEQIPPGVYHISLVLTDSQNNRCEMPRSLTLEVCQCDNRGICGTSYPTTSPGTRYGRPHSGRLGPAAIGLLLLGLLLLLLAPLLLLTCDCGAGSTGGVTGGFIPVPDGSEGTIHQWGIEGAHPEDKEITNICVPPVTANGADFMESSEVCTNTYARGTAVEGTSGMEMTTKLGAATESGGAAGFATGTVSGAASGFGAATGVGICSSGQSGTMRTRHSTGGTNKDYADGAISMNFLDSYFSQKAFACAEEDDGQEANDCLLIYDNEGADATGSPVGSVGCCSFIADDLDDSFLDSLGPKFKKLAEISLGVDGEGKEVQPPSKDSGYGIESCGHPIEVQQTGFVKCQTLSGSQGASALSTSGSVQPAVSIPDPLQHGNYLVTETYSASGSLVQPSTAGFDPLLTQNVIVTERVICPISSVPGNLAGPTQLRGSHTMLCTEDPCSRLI
HCV core dimer: blocks dimerization of HCV core protein | TR-FRET GST/Flag-core106 dimerization, 1536-well | inhibition, % at 5 µM | 0.33% of 300,000 active | AID 1899;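 active = inhibition above the mean of all tested compounds plus 3 SD, set per screening campaign, cut at about 45% in these data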
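Assay system: tagged HCV core106 pair (GST and Flag); medium: KF-containing HEPES buffer, pH 7.45, DTT, CHAPS, BSA; also added: Eu donor and XL665 acceptor anti-tag antibodies; dosing: 5 µM single dose; timing: compound-protein-antibody incubation 4 h at 22.5 °C; signal: TR-FRET 671 and 617 nm emission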
Tb MetRS conf: confirmation of Trypanosoma brucei MetRS inhibitors; T. brucei MetRS enzyme, luminescence (ATP depletion); AID 624412; 93% of 1,400 active; inhibition, % at 11.9 µM; shares compounds with TbMetRS inhib; in the data active = inhibition above about 7%
Jurkat cytotox: kills Jurkat cells in T. brucei MetRS counterscreen | shares compounds with TbMetRS inhib | Jurkat cells viability, ATP luminescence | inhibition, % at 8.3 µM | 12% of 1,400 active | AID 624413; in the data active = inhibition above about 15%;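 note: 0% = vehicle and 100% = reference inhibitor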
TbMetRS FP orth: inhibits T. brucei methionyl tRNA synthetase in orthogonal FP test. 44% of 1,400 active. purified T. brucei MetRS, fluorescence polarization. inhibition, % at 11.9 µM. shares compounds with TbMetRS inhib; in the data active = inhibition above about 17%;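 note: 0% = vehicle wells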
Active calls of the source: *; i = inactive; ? = inconclusive; . = not tested or not shown. A selection: hits, their analogues and other compounds. The true share with any hit is near 1.9%.

SMILES	NadD block	TbMetRS inhib	Rce1 inh	DSG3 Ab inh	HCV core dimer	Tb MetRS conf	Jurkat cytotox	TbMetRS FP orth
O=C(CCCOc1ccc(Cl)cc1Cl)NCCCn1ccnc1	0	6.5*	i	101	0	18*	-7	11
N#Cc1ccsc1NC(=O)CN1CCCCCC1	6	0	i	73	-6	.	.	.
O=C(CSc1ccc(-c2nc3ccccc3[nH]2)cn1)Nc1ccc(S(=O)(=O)N2CCCC2)cc1	29	30*	i	87	7	33*	8	31*
CCN1C(=O)C(CC(=O)Nc2ccc(OC)cc2)N(CCc2ccccc2F)C1=S (configuration not stated)	-4	33*	i	.	3	34*	18*	21*
O=C(c1cnccn1)N1CCc2c([nH]c3ccccc23)C1c1cccc(Cl)c1 (configuration not stated)	-16	7.0*	i	96	8	10*	8	2
Cn1c(=O)c2c(ncn2CC(=O)OCC(=O)NCc2ccc(F)cc2)n(C)c1=O	-3	0	.	103	.	.	.	.
Cc1ccc(S(=O)(=O)Nc2cccc3ncccc23)cc1	0	0	i	77	0	.	.	.
CSC[C@H]1CN(CCc2ccccc2)C(=O)[C@@H]1CC(=O)Nc1ccc(Br)cc1	-2	15*	.	.	.	37*	7	12
COc1ccc(N2CCN(C(=O)CCCSc3nc4ccccc4[nH]3)CC2)cc1	-5	6.6*	i	106	-7	20*	4	7
CC(C)(C)c1ccc(C(=O)NCC(=O)OCC(=O)N2CCN(S(=O)(=O)c3ccc(Cl)cc3)CC2)cc1	-7	0	i	.	1	.	.	.
O=C(CC1C[C@H](C(=O)N2CCCCC2)[C@@]2(CCc3ccccc3)c3[nH]c4ccccc4c3CCN2C1=O)NCc1ccco1 (some centres not stated)	16	0	.	121	.	.	.	.
Cc1cc(-n2c(SCC(=O)Nc3ccc(F)c(F)c3)nc3n[nH]c(C)c3c2=N)ccc1Cl	26	0	i	151	8	.	.	.
COc1cc(NS(=O)(=O)c2ccc(NC(C)=O)cc2)nc(OC)n1	-3	1	i	98	1	.	.	.
Cc1ccc(S(=O)(=O)Nc2ccnc3ccccc23)cc1	-2	7.0*	i	105	5	15*	8	8
O=C(NN1C(=O)c2cc(Br)ccc2NC1c1ccccc1Cl)c1ccncc1 (configuration not stated)	2	-1	i	97	2	.	.	.
Cc1cccc(NC(=O)CCCSc2nc3ccccc3[nH]2)c1	0	17*	i	75	-12	18*	7	6
O=C(CN1CCSC1=NCc1ccccc1)c1ccc(Cl)c(Cl)c1	-6	61*	i	113	-4	83*	3	67*
Cc1nn(CCc2nn[nH]n2)c2nc(C(F)(F)F)cc(C(F)(F)F)c12	-5	0	i	107	2	.	.	.
CCCCC(CC)C(=O)Nc1cc(C(=O)NCCC)ccc1N1CCC2(CC1)CC(c1ccccc1)=NO2 (configuration not stated)	22	0	i	98	21	.	.	.
C[C@@H]1COc2cc(N(C)CCO)ccc2S(=O)(=O)N1	0	-1	.	.	.	.	.	.
CN(C)c1ccc(-c2[nH][nH]c(=O)c2NC(=O)c2ccccn2)cc1	1	28*	.	.	.	1	9	4
O=C(CCc1ccccc1Cl)Nc1cc2c(cc1C(=O)O)OCCCO2	5	0	.	.	.	.	.	.
OC(c1cccc(Cl)c1)c1ncc(-c2ccc3ccccc3c2)[nH]1 (configuration not stated)	1	42*	.	.	.	74*	8	47*
O=C(CCCOc1ccc(Cl)cc1Cl)N1CCN(c2ccccn2)CC1	-6	12*	i	98	4	20*	-1	14
Cc1ccc2[nH]c3c(NCc4ccco4)ncnc3c2c1	5	45*	i	95	1	54*	28*	26*
SMILES	NadD block	TbMetRS inhib	Rce1 inh	DSG3 Ab inh	HCV core dimer	Tb MetRS conf	Jurkat cytotox	TbMetRS FP orth
Cc1ccc(CN2CCC(c3nc4ccc(Cl)cc4[nH]3)CC2)cc1	-7	8.2*	i	85	-3	25*	12	8
Nc1ccc2nc(-c3cccnc3)[nH]c2c1	-6	1	i	93	-20	.	.	.
C[C@@H]1CN([C@@H](C)CO)C(=O)c2cc(NC(=O)Nc3ccccc3)ccc2O[C@@H](C)CCCCO[C@H]1CN(C)C(=O)Nc1ccc(C(F)(F)F)cc1	2	18*	.	96	.	22*	3	15
CC(=O)Nc1ccc2c(c1)C(=O)c1ccccc1C2=O	0	-1	i	109	6	.	.	.
O=C1CCCCN1CCCC(=O)N1CCCC(Nc2ccccc2)C1 (configuration not stated)	3	-1	i	96	-11	.	.	.
Cc1nc(SCC(=O)NCc2ccco2)c2c(C)c(C)sc2n1	-2	0	i	104	8	.	.	.
Cc1ccc2[nH]c3c(NCCCN4CCCC4=O)ncnc3c2c1	0	21*	i	95	2	36*	2	25*
Clc1ccc2c(NCc3ccccc3)ccnc2c1	-5	7.9*	i	114	2	20*	19*	5
CN(CCc1nc2ccc(Cl)cc2[nH]1)Cc1nc(CC2CC2)no1	-7	42*	i	97	5	62*	-1	28*
COc1ccccc1NS(=O)(=O)c1cccc(NC(=O)Nc2ccccc2)c1	-9	88*	i	85	3	100*	13	105*
Oc1c(Cl)cc(Cl)cc1/C=N/c1nccs1	6	1	i	102	23	.	.	.
CC(C)C[C@H]1CN([C@@H](Cc2ccc(O)cc2)CN2CCC[C@@H]2CN2C(=S)NC[C@@H]2Cc2ccccc2)C(=S)N1CC1CCCCCC1	20	0	.	.	.	.	.	.
O=C(CSc1nnc(CCc2nc3ccccc3[nH]2)n1-c1ccccc1)NCc1ccccc1	0	6.2*	i	103	-3	9.2*	5	-2
CC(C)=CCC[C@H](C)C[C@@H]1CC2=C(C(=O)OC(C)(C)O2)[C@H](c2ccc(F)cc2)O1	11	0	.	.	.	.	.	.
O=C(Nc1ccc(Cl)cc1)N(Cc1nc2ccccc2c(=O)[nH]1)Cc1cccs1	-1	9.8*	i	100	6	38*	3	19*
COc1ccccc1CN1CCc2c([nH]c3ccccc23)C1	-9	16*	i	115	-8	31*	15	12
